For ten compounds, IC50, Activity and Drug uptake results are on record in ChEMBL document CHEMBL6071208, “Promoting Apoptosis in MCF-7 Cells via ROS Generation by Quinolino-triazoles Derived from One-Pot Telescopic Synthesis” (ACS Med Chem Lett, 2024).

SMILES strings stand for the structures. Activity calls are given as the source filed them. No cut-off for these calls is given here.

In data set [1] the test system is MCF7. Kind of data set: Cytotoxicity against human MCF7 cells assessed inhibition of cell proliferation measured for 24 hrs by MTT assay. As to conditions: MCF7, 24 h. It is filed as functional, cell-based. A digest of the protocol: (§1)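 MTT read-out of proliferation after 24 h exposure; MCF-7 breast cancer cells alongside noncancerous human embryonic kidney HEK-293 cells. IC50 in μM taken as the average ± SD of three individual experiments.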
(Formazan colour is commonly taken as a measure of viable cells.)

For data set [2], the system named is MCF7. Kind of data set: Induction of intracellular ROS generation in human MCF7 cells at 10 uM incubated for 24 hrs by DCFDA staining based fluorescence microscopic analysis. It is filed as functional, cell-based. A digest of the protocol: (§2)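 DCFDA-loaded MCF-7 cells imaged by fluorescence microscopy at 20× for qualitative ROS signal. Cisplatin serves as standard. Images represent three experiments. Scale bar 150 μm.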

The nature of data set [3]: Drug localization in cytoplasm of human MCF7 cells assessed as increase in red fluorescence at 10 uM incubated for 24 hrs by DAPI staining based confocal fluorescence microscopic analysis. It is filed as ADME, subcellular. As to conditions: mcf7, 24 h.
In data set [4] the test system is MCF7. Kind of data set: Induction of DNA fragmentation in human MCF7 cells assessed as increase in fragmented nuclei at 10 uM measured for 24 hrs by DAPI staining based fluorescence microscopic analysis. It is filed as functional, cell-based. The method, boiled down:
(§3)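 MCF-7 nuclei stained with DAPI after exposure, with cisplatin (5 μM) as reference. Fluorescence microscopy scored condensed and fragmented nuclei. Images represent three individual experiments. Scale bar 150 μm.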

For the next data set, the system named is HEK293. Kind of data set: Cytotoxicity against HEK293 cells assessed inhibition of cell proliferation measured after 24 hrs by MTT assay. It is filed as toxicity, cell-based. The following applies: human, hek293, 24 h. The method, boiled down: as §1
For data set [5], the system named is MCF7. Kind of data set: Induction of ROS production in human MCF7 cells assessed as increase in ROS level at 10 uM incubated for 24 hrs by DCFH-DA staining based flow cytometry analysis. It is filed as functional, cell-based. A digest of the protocol: (§4)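 Intracellular ROS measured with the H2DCFDA probe. Esterase-deacetylated dye is oxidised to fluorescent DCF (ex 498/em 522 nm). Flow cytometry gave the percentage of ROS-positive MCF-7 cells against untreated control, with cisplatin (5 μM) as positive control. Mean ± SD of three independent investigations.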
On the technique in general: In flow cytometry, cells or beads pass a laser one at a time.

The subject of data set [6] is Mitochondrial membrane. Kind of data set: Induction of mitochondrial membrane potential loss in human MCF7 cells assessed as increase in fluorescence intensity at 10 uM measured for 24 hrs by rhodamine-123 dye based flow cytometry analysis (reference value: 8%). The method, boiled down:
(§5)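 MCF-7 cells stained with rhodamine-123. Flow cytometry gave the percentage of cells with mitochondrial membrane potential loss against the untreated basal control. Mean ± SD of three independent investigations.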

Data set [7] relates to MCF7. Kind of data set: Induction of apoptosis in human MCF7 cells assessed as increase in Bad mRNA expression at 10 uM measured for 24 hrs bt RT-PCR analysis. It is filed as functional, cell-based. A digest of the protocol: (§6)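 mRNA levels of Bax, Bad (pro-apoptotic) and Bcl-2 (anti-apoptotic) measured in treated MCF-7 cells relative to untreated control. Mean ± SD of three independent studies.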

In data set [8] the test system is MCF7. Kind of data set: Induction of DNA fragmentation in human MCF7 cells assessed as increase in condensed nuclei at 10 uM measured for 24 hrs by DAPI staining based fluorescence microscopic analysis. It is filed as functional, cell-based. The method, boiled down:
as §3

The test system of data set [9] is MCF7. Kind of data set: Induction of apoptosis in human MCF7 cells assessed as decrease in Bcl-2 mRNA expression at 10 uM measured for 24 hrs bt RT-PCR analysis. It is filed as functional, cell-based. The method, boiled down: as §6
The test system of data set [10] is Mitochondrial membrane. Kind of data set: Induction of mitochondrial membrane potential loss in human MCF7 cells assessed as increase in fluorescence intensity at 10 uM measured for 24 hrs by rhodamine-123 dye based flow cytometry analysis. The method, boiled down: as §5
A short description of data set [11]: Drug localization in nucleus of human MCF7 cells assessed as increase in red fluorescence at 10 uM incubated for 24 hrs by DAPI staining based confocal fluorescence microscopic analysis. It is filed as ADME, subcellular. The following applies: mcf7, 24 h.
Data set [12] deals with MCF7. Kind of data set: Induction of apoptosis in human MCF7 cells assessed as increase in early apoptotic cells at 10 uM incubated for 24 hrs by acridine orange/EtBr staining based fluorescence microscopic analysis. It is filed as functional, cell-based. The method, boiled down:
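Acridine orange/ethidium bromide dual staining of MCF-7 cells, with cisplatin (5 μM) as reference. Fluorescence microscopy classified cells as live (green nuclei), early apoptotic, late apoptotic or necrotic (orange-red nuclei). Images represent three independent experiments.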

The subject of data set [13] is MCF7. Kind of data set: Induction of apoptosis in human MCF7 cells assessed as increase in Bax mRNA expression at 10 uM measured for 24 hrs bt RT-PCR analysis. It is filed as functional, cell-based. The method, boiled down: as §6
The test system of data set [14] is MCF7. Kind of data set: Induction of apoptosis in human MCF7 cells assessed as decrease in Bcl-2 mRNA expression at 12 uM measured for 24 hrs bt RT-PCR analysis. It is filed as functional, cell-based. The method, boiled down: as §6
Data set [15] relates to MCF7. Kind of data set: Induction of DNA fragmentation in human MCF7 cells assessed as increase in condensed nuclei at 12 uM measured for 24 hrs by DAPI staining based fluorescence microscopic analysis. It is filed as functional, cell-based. A digest of the protocol: as §3
Data set [16] has as its system MCF7. Kind of data set: Induction of ROS production in human MCF7 cells assessed as increase in ROS level at 12 uM incubated for 24 hrs by DCFH-DA staining based flow cytometry analysis. It is filed as functional, cell-based. A digest of the protocol: as §4
Data set [17] deals with MCF7. Kind of data set: Induction of intracellular ROS generation in human MCF7 cells at 12 uM incubated for 24 hrs by DCFDA staining based fluorescence microscopic analysis. It is filed as functional, cell-based. The method, boiled down: as §2
For data set [18], the system named is MCF7. Kind of data set: Induction of apoptosis in human MCF7 cells assessed as increase in Bax mRNA expression at 12 uM measured for 24 hrs bt RT-PCR analysis. It is filed as functional, cell-based. The method, boiled down:
as §6

For data set [19], the system named is Mitochondrial membrane. Kind of data set: Induction of mitochondrial membrane potential loss in human MCF7 cells assessed as increase in fluorescence intensity at 12 uM measured for 24 hrs by rhodamine-123 dye based flow cytometry analysis (reference value: 8%). The method, boiled down: as §5
In data set [20] the test system is MCF7. Kind of data set: Induction of apoptosis in human MCF7 cells assessed as increase in Bad mRNA expression at 12 uM measured for 24 hrs bt RT-PCR analysis. It is filed as functional, cell-based. A digest of the protocol:
as §6

The nature of data set [21]: Drug localization in human MCF7 cells at 12 uM incubated for 24 hrs by DAPI staining based confocal fluorescence microscopic analysis. It is filed as ADME, cell-based. As to conditions: mcf7, 24 h.
Data set [22] has as its system MCF7. Kind of data set: Induction of apoptosis in human MCF7 cells assessed as increase in number of late apoptotic cells at 12 uM incubated for 24 hrs by acridine orange/EtBr staining based fluorescence microscopic analysis.
Data set [23] relates to MCF7. Kind of data set: Induction of apoptosis in human MCF7 cells assessed as increase in number of necrotic cells at 12 uM incubated for 24 hrs by acridine orange/EtBr staining based fluorescence microscopic analysis.
For data set [24], the system named is Mitochondrial membrane. Kind of data set: Induction of mitochondrial membrane potential loss in human MCF7 cells assessed as increase in fluorescence intensity at 12 uM measured for 24 hrs by rhodamine-123 dye based flow cytometry analysis. A digest of the protocol:
as §5

Data set [25] has as its system MCF7. Kind of data set: Induction of DNA fragmentation in human MCF7 cells assessed as increase in fragmented nuclei at 12 uM measured for 24 hrs by DAPI staining based fluorescence microscopic analysis. It is filed as functional, cell-based. A digest of the protocol:
as §3

With `CCOC(=O)c1n[nH]nc1-c1cc2cc(C)c(C)cc2nc1Oc1ccc(C#N)cc1`, 65 µM corresponded to half-maximal inhibition with MCF7 [1] (IC50). In other words, the double-digit micromolar range.

Regarding `CCOC(=O)c1n[nH]nc1-c1cc2ccccc2nc1Oc1ccccc1`, half-maximal inhibition with MCF7 [1] (IC50) was put at 90 µM.

With `CCOC(=O)c1n[nH]nc1-c1cc2ccc(C)cc2nc1Oc1ccc(C)cc1`, the IC50 (in general, the point on the concentration scale where inhibition reaches its midpoint) in the data set on MCF7 [1] turned out to be 42.5 µM. Compared with the last compound, the IC50 is about 2.1-fold lower.

Take `N#Cc1ccc(Oc2nc3ccccc3cc2-c2n[nH]nc2C(N)=O)cc1`: the result in the data set on MCF7 [2], with MCF7 [4], in the data set with MCF7 [5], in the data set with MCF7 [7], in the data set with MCF7 [8] and with MCF7 [9] was Active. In addition, the result in the data set on Mitochondrial membrane [10], with MCF7 [12] and in the data set with MCF7 [13] was Active. Besides, the Drug uptake result in data set [3] and in data set [11] was “Active” each time. Further, the Activity result with HEK293 is “Non-Toxic”; in the data set on Mitochondrial membrane [6], 23%. Further, 10 µM corresponded to half-maximal inhibition with MCF7 [1] (IC50).

For the compound `NC(=O)c1n[nH]nc1-c1cc2ccccc2nc1Oc1ccc(I)cc1`, the IC50 in the data set on MCF7 [1] is 17.5 µM.

Compound `Cc1ccc(Oc2nc3ccccc3cc2-c2n[nH]nc2C(N)=O)cc1` came in with an IC50 with MCF7 [1] of 62.5 µM.

In the data set on MCF7 [1], `CCOC(=O)c1n[nH]nc1-c1cc2ccc(C)cc2nc1Oc1ccc(I)cc1` gave an IC50 of 20 µM.

Turning to `CCOC(=O)c1n[nH]nc1-c1cc2ccccc2nc1Oc1ccc(C)cc1`, the IC50 in the data set on MCF7 [1] came out at 53 µM.

In the case of `NC(=O)c1n[nH]nc1-c1cc2ccccc2nc1Oc1ccc(Br)cc1`, the outcome with MCF7 [14], in the data set on MCF7 [15], in the data set with MCF7 [16], in the data set with MCF7 [17], with MCF7 [18] and with MCF7 [20] was Active. The outcome with MCF7 [22], with MCF7 [23], in the data set on Mitochondrial membrane [24] and in the data set with MCF7 [25] was Active. The Activity result was “Non-Toxic” in the data set with HEK293 and 14% in the data set on Mitochondrial membrane [19]. Also, the Drug uptake entry in [21] is recorded as “Not Active”. Besides, in the data set with MCF7 [1], the IC50 worked out at 12 µM.

`CCOC(=O)c1n[nH]nc1-c1cc2ccc(C)cc2nc1Oc1ccc(C#N)cc1` registered an IC50 in the data set on MCF7 [1] of 19 µM.
